We go through eight molecules from ChEMBL document CHEMBL3351944 (J Nat Prod, 2014).

Data set [1] concerns MDCK. The data set is described as follows: Apparent permeability from basolateral side to apical in MDCK cells expressing MDR1 at 10 uM after 60 mins by LC/MS analysis. The class given is ADME, cell-based, Canis lupus familiaris. The following applies: dog, 1 h.
The test system of data set [2] is MDCK. The data set is described as follows: Apparent permeability from basolateral side to apical in verapamil pretreated MDCK cells expressing MDR1 at 10 uM after 60 mins by LC/MS analysis. Particulars: dog, 1 h. The format is ADME, cell-based, Canis lupus familiaris.
For data set [3], the system named is MCF7. The data set is described as follows: Antiproliferative activity against human MCF7 cells assessed as growth inhibition after 72 hrs by MTS/PMS assay. The class given is functional, cell-based. The following applies: MCF7, 72 h. The procedure, abridged:
(§1)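 MCF7 cells seeded at 2000/well and left to attach overnight. Six-point curves in duplicate over 100 nM–100 μM for test compounds and 1 nM–1 μM for geldanamycin, 1% DMSO final, 72 h at 37 °C. Growth read by MTS/PMS and normalized to 1% DMSO controls. At least two independent experiments; nonlinear regression gave IC50 and % inhibition.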

For data set [4], the system named is MCF7. The data set is described as follows: Antiproliferative activity against human MCF7 cells assessed as growth inhibition after 72 hrs by MTS/PMS assay relative to DNSO-treated control. The format is functional. The procedure, abridged: as §1
The target in data set [5] is T1, Kappa-type opioid receptor (Homo sapiens, UniProt P41145). The data set is described as follows: Agonist activity at human kappa opioid receptor expressed CHO cells co-expressing Galphaq16 assessed as calcium mobilization by fluorescence assay. The format is functional, cell-based. The procedure, abridged:
(§2)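 CHO cells stably expressing KOP and Gαq16, grown overnight at 37 °C. Loaded with Calcium 5 dye in HBSS with 20 mM HEPES, 0.25% BSA, 1% DMSO, […], 1 h at 37 °C. Compounds added as 10× dilutions, top 10 μM. Fluorescence change over baseline recorded for 60 s. 10-point curves in duplicate, n = 2. Nonlinear regression gave EC50 and Emax.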

Data set [6] concerns the target T1, Kappa-type opioid receptor. The data set is described as follows: Agonist activity at human kappa opioid receptor expressed CHO cells co-expressing Galphaq16 assessed as calcium mobilization by fluorescence assay relative to (-)-U69593. The class given is functional, cell-based. The procedure, abridged: as §2
On the technique in general: Calcium flux is commonly read through the fluorescence of an indicator in the cells.

What is called IC50 is the concentration at which inhibition is half-maximal. What is called EC50 is the concentration needed to bring the measured effect to its halfway point. As usually defined, the Emax is the size of the effect at its maximum, as opposed to the concentration needed.

Bounds are passed on as bounds.

T1 sequence (P41145 whole entry): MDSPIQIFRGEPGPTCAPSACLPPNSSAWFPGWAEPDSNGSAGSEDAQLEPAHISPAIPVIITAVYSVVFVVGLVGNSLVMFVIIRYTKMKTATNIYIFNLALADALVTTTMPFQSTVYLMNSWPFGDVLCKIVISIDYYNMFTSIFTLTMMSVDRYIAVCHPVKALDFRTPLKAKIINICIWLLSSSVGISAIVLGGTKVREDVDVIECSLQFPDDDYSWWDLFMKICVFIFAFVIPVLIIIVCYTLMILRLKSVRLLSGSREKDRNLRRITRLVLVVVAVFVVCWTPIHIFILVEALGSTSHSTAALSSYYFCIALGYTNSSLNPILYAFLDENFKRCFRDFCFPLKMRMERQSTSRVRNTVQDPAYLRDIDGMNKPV

For the molecule `COc1cc2nc(N3CCN(C(=O)c4ccco4)CC3)nc(N)c2cc1OC` [PRAZOSIN], the permeability with MDCK [1] worked out at 6.7%; with MDCK [2] it was 35.5%.
As to `O=C1C=CC(=O)C=C1` [BENZOQUINONE], the IC50 in the data set with MCF7 [3] came to 2570 nM. Also, the “inhibition (INH)” value in the data set with MCF7 [4] was 85%.
Regarding `COC(=O)[C@@H]1C[C@H](OC(C)=O)C(=O)[C@H]2[C@@]1(C)CC[C@H]1C(=O)O[C@H](c3ccoc3)C[C@]21C` [SALVINORIN A], in the data set on MCF7 [3], the IC50 was more than 100000 nM. In addition, the values for the permeability in the data set with MDCK [1] and in the data set with MDCK [2] were 21.2% and 54.2%, respectively.
Consider `COC(=O)[C@@H]1C[C@H](OC(C)=O)C(=O)[C@H]2[C@@]1(C)CC[C@H]1C(=O)O[C@H](CC3=CC(=O)C=CC3=O)C[C@]21C`, for which, in data set [5], the EC50 worked out at 2500 nM. For the same molecule, in the data set on MCF7 [3], the half-inhibitory concentration (IC50) amounted to 6540 nM. Besides, the “inhibition (INH)” value in the data set with MCF7 [4] was found to be 77%. Besides, in data set [6], the Emax amounted to 27%.
`COC1=C2C[C@@H](C)C[C@H](OC)[C@H](O)[C@@H](C)/C=C(\C)[C@H](OC(N)=O)[C@@H](OC)/C=C\C=C(/C)C(=O)NC(=CC1=O)C2=O` [GELDANAMYCIN]: the IC50 with MCF7 [3] is 40 nM. In addition, the “inhibition (INH)” value in the data set on MCF7 [4] was determined as 81%.
In the case of `COC(=O)[C@@H]1C[C@H](OC(C)=O)C(=O)[C@H]2[C@@]1(C)CC[C@H]1C(=O)O[C@H](CC3=CC(=O)C(OC)=CC3=O)C[C@]21C`, in data set [5], the EC50 is more than 10000 nM. In the data set on MCF7 [3], the IC50 amounted to 5840 nM. Also, in the data set on MCF7 [4], the “inhibition (INH)” value is 83%. Besides, the permeability in the data set on MDCK [1] is on record as 9.7%; with MDCK [2], 38.4%.
The like results for `COC(=O)[C@@H]1C[C@H](OC(C)=O)C(=O)[C@H]2[C@@]1(C)CC[C@H]1C(=O)O[C@H](CC3=CC(=O)C(OC)=C(OC)C3=O)C[C@]21C` were, in that order, more than 10000 nM, 2700 nM, 86%, 5% and 47.2%.
As for `Cn1c(=O)c2c(ncn2C)n(C)c1=O` [CAFFEINE], the permeability with MDCK [1] came to 85.9%; in the data set with MDCK [2], 73%.
